ChEMBL document CHEMBL1759852, “A comparative study of proapoptotic potential of cyano analogues of boswellic acid and 11-keto-boswellic acid” (Eur J Med Chem, 2011)
Active and inactive are the calls of the source. The rule behind the calls is not given here.

Assays:
HeLa = test: Cytotoxicity against human HeLa cells after 48 hrs by MTT assay; format: functional, cell-based
Method in brief: (§1)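 HL-60 (2 × 10^4/200 μl) or HeLa (1 × 10^4/200 μl) in RPMI-1640/MEM, 10% FCS, 37 °C, 5% CO2; treated 0.1–50 μM for 48 h, DMSO vehicle <0.2%. MTT added final 3 h; formazan dissolved in DMSO, OD 570 nm (reference 620 nm). IC50 as 50% viability versus untreated control; three experiments, CV <10%.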

HL-60 [1] = test: Cytotoxicity against human HL60 cells after 48 hrs by MTT assay; format: functional, cell-based; details: HL-60, 48 h; method in brief: as §1
HL-60 [2] = test: Induction of apoptosis in human HL60 cells assessed as loss of cell cytoplasmic volume at 2 uM after 9 hrs by scanning electron microscopy; format: functional, cell-based
Method in brief: (§2)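 HL-60 seeded 2 × 10^5/ml in medium with 10% FCS, treated at 0.5 and 2 μM (DMSO stock; vehicle-only controls) for 9 h at 37 °C. Fixed 2.5% glutaraldehyde in 0.1 M phosphate pH 7.2 at 4 °C 1 h, post-fixed 1% OsO4 1 h, acetone-dehydrated, critical-point dried, gold-coated; surface ultrastructure by scanning electron microscopy.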

HL-60 [3] = test: Induction of apoptosis in human HL60 cells assessed as late apoptotic cells at 2 uM after 6 hrs using Annexin-V-FITC/propidium iodide staining by flow cytometry (reference value: 1%); format: functional
Method in brief: (§3)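 HL-60 cells (1 × 10^6/ml) treated 6 h at varied concentrations; camptothecin 4 μM 6 h positive control. AnnexinV-FITC and propidium iodide staining per kit; FL-1 versus FL-2 flow cytometry with quadrant statistics for apoptotic and necrotic populations; representative of three experiments.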

HL-60 [4] = test: Induction of apoptosis in human HL60 cells assessed as late apoptotic cells at 4 uM after 6 hrs using Annexin-V-FITC/propidium iodide staining by flow cytometry (reference value: 1%); format: functional; method in brief: as §3
HL-60 [5] = test: Induction of apoptosis in human HL60 cells assessed as nuclear condensation and blebbing at 0.5 to 2 uM after 9 hrs Hoechst 33258 staining by fluorescence microscopy; format: functional, cell-based
Method in brief: (§4)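 HL-60 cells (2 × 10^6/3 ml) treated 9 h, washed twice in PBS, fixed and stained with Hoechst 33258; nuclear morphology and apoptotic bodies examined by inverted fluorescence microscopy.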

HL-60 [6] = test: Induction of apoptosis in human HL60 cells assessed as apoptotic cells at 2 uM after 9 hrs by scanning electron microscopy; format: functional, cell-based; method in brief: as §2
HL-60 [7] = test: Induction of apoptosis in human HL60 cells assessed as cell shrinkage and apoptotic body formation at 0.5 uM after 9 hrs by scanning electron microscopy; format: functional, cell-based; method in brief: as §2
HL-60 [8] = test: Cell cycle arrest in human HL60 cells assessed as accumulation at sub-G1 phase at 4 uM after 18 hrs by flow cytometry relative to control; format: functional
Method in brief: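 HL-60 cells at 1 × 10^6/ml exposed 18 h; camptothecin 4 μM for 6 h as positive control. Cells pelleted 160 × g 5 min, PBS-washed, fixed in cold 70% alcohol overnight at −20 °C, RNase (400 μg/ml) digested, PI-stained; flow cytometry, hypo-diploid (<2n DNA) sub-G0/G1 fraction scored as apoptotic.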

HL-60 [9] = test: Induction of apoptosis in human HL60 cells assessed as early apoptotic cells at 2 uM after 6 hrs using Annexin-V-FITC/propidium iodide staining by flow cytometry (reference value: 6%); format: functional; method in brief: as §3
HL-60 [10] = test: Induction of apoptosis in human HL60 cells assessed as late apoptotic cells at 0.3 uM after 6 hrs using Annexin-V-FITC/propidium iodide staining by flow cytometry (reference value: 1%); format: functional; method in brief: as §3
HL-60 [11] = test: Induction of apoptosis in human HL60 cells assessed as early apoptotic cells at 0.3 uM after 6 hrs using Annexin-V-FITC/propidium iodide staining by flow cytometry (reference value: 6%); format: functional; method in brief: as §3
HL-60 [12] = test: Induction of apoptosis in human HL60 cells assessed as early apoptotic cells at 1 uM after 6 hrs using Annexin-V-FITC/propidium iodide staining by flow cytometry (reference value: 6%); format: functional; method in brief: as §3
HL-60 [13] = test: Induction of apoptosis in human HL60 cells assessed as early apoptotic cells at 4 uM after 6 hrs using Annexin-V-FITC/propidium iodide staining by flow cytometry (reference value: 6%); format: functional; method in brief: as §3
HL-60 [14] = test: Induction of apoptosis in human HL60 cells assessed as smoothening of cell surface and blebbing of plasma membrane at 0.5 uM after 9 hrs by scanning electron microscopy; format: functional, cell-based; method in brief: as §2
HL-60 [15] = test: Induction of apoptosis in human HL60 cells assessed as late apoptotic cells at 1 uM after 6 hrs using Annexin-V-FITC/propidium iodide staining by flow cytometry (reference value: 1%); format: functional; method in brief: as §3
HL-60 [16] = test: Induction of apoptosis in human HL60 cells assessed as increase in scattered apoptotic bodies formation at 0.5 uM after 9 hrs using Hoechst 33258 staining by fluorescence microscopy; format: functional, cell-based; method in brief: as §4
HL-60 [17] = test: Induction of apoptosis in human HL60 cells assessed as induction of morphological changes after 9 hrs by scanning electron microscopy; format: functional, cell-based; method in brief: as §2
HL-60 [18] = test: Induction of apoptosis in human HL60 cells assessed as DNA ladder formation at 1 uM after 9 hrs by agarose gel electrophoresis; format: functional, cell-based
Method in brief: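 HL-60 cells (2 × 10^6) treated 9 h; untreated negative control, camptothecin 4 μM positive control. Cells washed in PBS with 10 mM EDTA, lysed, genomic DNA extracted, precipitated, washed in 80% alcohol, dissolved in TE; run on 1.6% agarose at 50 V, ethidium bromide stained for laddering.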

Row | Structure (SMILES) | IC50 (HeLa) [µM] | IC50 (HL-60 [1]) [µM] | further results
1 | C[C@H]1[C@H](C)CC[C@]2(C)CC[C@]3(C)C(=CC(=O)[C@@H]4[C@@]5(C)CC(C(N)=O)[C@H](O)[C@](C)(C(=O)O)[C@@H]5CC[C@]43C)[C@H]12 (stereo not given in full) | > 50 | > 50 | 
2 | CC(=O)O[C@@H]1CC[C@@]2(C)[C@@H](CC[C@]3(C)[C@@H]2CC=C2[C@@H]4[C@@H](C)[C@H](C)CC[C@]4(C)CC[C@]23C)[C@@]1(C)C(=O)O | 22 | 10 | 
3 | CCCCOC(=O)[C@@]1(C)C(=O)C(C#N)=C[C@]2(C)[C@H]3CC=C4[C@@H]5[C@@H](C)[C@H](C)CC[C@]5(C)CC[C@@]4(C)[C@]3(C)CC[C@@H]12 | 7.9 | 0.42 | Activity (HL-60 [2]): Active; Activity (HL-60 [3]): 2%; Activity (HL-60 [4]): 1%; Activity (HL-60 [5]): Active; Activity (HL-60 [6]): Active; Activity (HL-60 [7]): Active; Activity (HL-60 [8]): 76%; Activity (HL-60 [9]): 11%; Activity (HL-60 [10]): 2%; Activity (HL-60 [11]): 9%; Activity (HL-60 [12]): 10%; Activity (HL-60 [13]): 12%; Activity (HL-60 [14]): Active; Activity (HL-60 [15]): 1%; Activity (HL-60 [16]): Active
4 | C[C@H]1[C@H](C)CC[C@]2(C)CC[C@]3(C)C(=CC(=O)[C@@H]4[C@@]5(C)CC(C(N)=O)[C@H](O)[C@](C)(N)[C@@H]5CC[C@]43C)[C@H]12 (stereo not given in full) | > 50 | > 50 | 
5 | CCCCOC(=O)[C@]1(C)[C@@H]2CC[C@]3(C)[C@H](CC=C4[C@@H]5[C@@H](C)[C@H](C)CC[C@]5(C)CC[C@]43C)[C@@]2(C)CC(C#N)[C@@H]1O (stereo not given in full) | > 50 | > 50 | 
6 | CCCCOC(=O)[C@]1(C)[C@@H]2CC[C@]3(C)[C@H](C(=O)C=C4[C@@H]5[C@@H](C)[C@H](C)CC[C@]5(C)CC[C@]43C)[C@@]2(C)CC[C@H]1OC(C)=O | 40 | 30 | 
7 | C[C@H]1[C@H](C)CC[C@]2(C)CC[C@]3(C)C(=CC[C@@H]4[C@@]5(C)CC(C(N)=O)[C@H](O)[C@](C)(N)[C@@H]5CC[C@]43C)[C@H]12 (stereo not given in full) | > 50 | 37 | 
8 | C[C@H]1[C@H](C)CC[C@]2(C)CC[C@]3(C)C(=CC[C@@H]4[C@@]5(C)CC(C(N)=O)[C@H](O)[C@](C)(C(=O)O)[C@@H]5CC[C@]43C)[C@H]12 (stereo not given in full) | > 50 | > 50 | 
9 | CCCCOC(=O)[C@@]1(C)C(=O)C(C#N)=C[C@]2(C)[C@H]3C(=O)C=C4[C@@H]5[C@@H](C)[C@H](C)CC[C@]5(C)CC[C@@]4(C)[C@]3(C)CC[C@@H]12 | 3 | 0.67 | Activity (HL-60 [3]): 1%; Activity (HL-60 [4]): 1%; Activity (HL-60 [5]): Active; Activity (HL-60 [8]): 96%; Activity (HL-60 [9]): 24%; Activity (HL-60 [17]): Dose-dependent effect; Activity (HL-60 [10]): 3%; Activity (HL-60 [11]): 15%; Activity (HL-60 [12]): 20%; Activity (HL-60 [13]): 26%; Activity (HL-60 [15]): 2%; Activity (HL-60 [16]): Active; Activity (HL-60 [18]): Active
10 | CCCCOC(=O)[C@@]1(C)[C@H](O)CC[C@@]2(C)[C@H]1CC[C@]1(C)[C@@H]2CC=C2[C@@H]3[C@@H](C)[C@H](C)CC[C@]3(C)CC[C@]21C | > 50 | > 50 | 
11 | CCCCOC(=O)[C@@]1(C)[C@H](O)CC[C@@]2(C)[C@H]1CC[C@]1(C)[C@@H]2C(=O)C=C2[C@@H]3[C@@H](C)[C@H](C)CC[C@]3(C)CC[C@]21C | 50 | 34 | 
12 | CCCCOC(=O)[C@@]1(C)C(=O)C(C#N)C[C@]2(C)[C@H]3C(=O)C=C4[C@@H]5[C@@H](C)[C@H](C)CC[C@]5(C)CC[C@@]4(C)[C@]3(C)CC[C@@H]12 (stereo not given in full) | 17 | 11 | 
13 | CC(=O)O[C@@H]1CC[C@@]2(C)[C@@H](CC[C@]3(C)[C@@H]2C(=O)C=C2[C@@H]4[C@@H](C)[C@H](C)CC[C@]4(C)CC[C@]23C)[C@@]1(C)C(=O)O [AKBA] | 31 | 11 | 
14 | CCCCOC(=O)[C@@]1(C)C(=O)CC[C@]2(C)[C@H]3CC=C4[C@@H]5[C@@H](C)[C@H](C)CC[C@]5(C)CC[C@@]4(C)[C@]3(C)CC[C@@H]12 | > 50 | > 50 | 
15 | CCCCOC(=O)[C@@]1(C)C(=O)C(C#N)C[C@]2(C)[C@H]3CC=C4[C@@H]5[C@@H](C)[C@H](C)CC[C@]5(C)CC[C@@]4(C)[C@]3(C)CC[C@@H]12 (stereo not given in full) | 35 | 14 | 
16 | CCCCOC(=O)[C@@]1(C)C(=O)CC[C@]2(C)[C@H]3C(=O)C=C4[C@@H]5[C@@H](C)[C@H](C)CC[C@]5(C)CC[C@@]4(C)[C@]3(C)CC[C@@H]12 | > 50 | > 50 | 
17 | CCCCOC(=O)[C@@]1(C)c2oncc2C[C@@]2(C)[C@H]1CC[C@]1(C)[C@@H]2C(=O)C=C2[C@@H]3[C@@H](C)[C@H](C)CC[C@]3(C)CC[C@]21C | > 50 | 33 | 
18 | CCCCOC(=O)[C@]1(C)[C@@H]2CC[C@]3(C)[C@H](CC=C4[C@@H]5[C@@H](C)[C@H](C)CC[C@]5(C)CC[C@]43C)[C@@]2(C)CC[C@H]1OC(C)=O | > 50 | 28 | 
19 | CCCCOC(=O)[C@]1(C)[C@@H]2CC[C@]3(C)[C@H](C(=O)C=C4[C@@H]5[C@@H](C)[C@H](C)CC[C@]5(C)CC[C@]43C)[C@@]2(C)CC(C#N)[C@@H]1O (stereo not given in full) | 30 | 14 | 
20 | CCCCOC(=O)[C@@]1(C)C(=O)/C(=C\O)C[C@]2(C)[C@H]3C(=O)C=C4[C@@H]5[C@@H](C)[C@H](C)CC[C@]5(C)CC[C@@]4(C)[C@]3(C)CC[C@@H]12 | > 50 | 5 | 
21 | CCCCOC(=O)[C@@]1(C)c2oncc2C[C@@]2(C)[C@H]1CC[C@]1(C)[C@@H]2CC=C2[C@@H]3[C@@H](C)[C@H](C)CC[C@]3(C)CC[C@]21C | 50 | 50 | 
22 | C[C@H]1[C@H](C)CC[C@]2(C)CC[C@]3(C)C(=CC[C@@H]4[C@@]5(C)CC[C@@H](O)[C@](C)(C(=O)O)[C@@H]5CC[C@]43C)[C@H]12 [BOSWELLIC ACID] | 35 | 24 | 
23 | CCCCOC(=O)[C@@]1(C)C(=O)/C(=C\O)C[C@]2(C)[C@H]3CC=C4[C@@H]5[C@@H](C)[C@H](C)CC[C@]5(C)CC[C@@]4(C)[C@]3(C)CC[C@@H]12 | 44 | 33 | 
24 | C[C@H]1[C@H](C)CC[C@]2(C)CC[C@]3(C)C(=CC(=O)[C@@H]4[C@@]5(C)CC[C@@H](O)[C@](C)(C(=O)O)[C@@H]5CC[C@]43C)[C@H]12 [11-KETO BOSWELLIC ACID] | 50 | 32 | 
25 | C[C@H]1[C@H](C)CC[C@]2(C)CC[C@]3(C)C(=CC[C@@H]4[C@@]5(C)CC(C(N)=O)[C@H](O)[C@](C)(N=C=O)[C@@H]5CC[C@]43C)[C@H]12 (stereo not given in full) | > 50 | > 50 | 
26 | C[C@H]1[C@H](C)CC[C@]2(C)CC[C@]3(C)C(=CC(=O)[C@@H]4[C@@]5(C)CC(C(N)=O)[C@H](O)[C@](C)(N=C=O)[C@@H]5CC[C@]43C)[C@H]12 (stereo not given in full) | 45 | 24 | 
